Reference: ChEMBL document CHEMBL1926621, “New potent 5-HT(2A) receptor ligands containing an N'-cyanopicolinamidine nucleus: Synthesis and in vitro pharmacological evaluation” (Eur J Med Chem, 2012)

How the values were obtained:
D(2) dopamine receptor = D(2) dopamine receptor (Rattus norvegicus, UniProt P61169); experiment: Displacement of [3H]spiperone from rat corpora striatum dopamine D2 receptor after 15 mins by liquid scintillation counting; details: read-out: Ki
Summary of the method: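 Corpora striata membranes in Tris-HCl buffer containing NaCl, KCl, CaCl2, MgCl2, ascorbic acid and pargyline. [3H]spiperone 0.4 nM final, 3 mg fresh tissue, incubated 15 min at 37 °C. GF/B filtration, scintillation counting. Six concentrations in triplicate. IC50 converted to Ki via Cheng-Prusoff.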

[1] = target: T1, 5-hydroxytryptamine receptor 1A (Rattus norvegicus, UniProt P19327); experiment: Displacement of [3H]-8-OH-DPAT from Sprague-Dawley rat brain cortex serotonin 5-HT1A receptor after 30 mins by liquid scintillation counting; details: read-out: Ki
T1 sequence (P19327 whole entry): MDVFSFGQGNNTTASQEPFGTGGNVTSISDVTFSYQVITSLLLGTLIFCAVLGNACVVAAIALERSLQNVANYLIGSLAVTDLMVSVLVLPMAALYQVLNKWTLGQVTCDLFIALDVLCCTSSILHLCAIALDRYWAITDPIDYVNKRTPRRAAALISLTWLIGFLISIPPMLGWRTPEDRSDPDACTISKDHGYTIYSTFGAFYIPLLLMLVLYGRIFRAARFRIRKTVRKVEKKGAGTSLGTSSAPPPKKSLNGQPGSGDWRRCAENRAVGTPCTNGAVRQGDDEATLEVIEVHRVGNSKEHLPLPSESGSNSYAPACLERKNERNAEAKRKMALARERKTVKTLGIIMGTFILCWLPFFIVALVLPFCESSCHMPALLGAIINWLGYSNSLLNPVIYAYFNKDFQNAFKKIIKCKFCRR
Summary of the method: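 Male Sprague-Dawley rat (180-220 g) cerebral cortex homogenized in 50 mM Tris-HCl pH 7.7, spun 50,000 g. [3H]-8-OH-DPAT 0.1 nM final, 30 min at 37 °C, GF/B filtration. Test compounds in ethanol or 5% DMSO, six concentrations in triplicate. IC50 by curve fitting, Ki by Cheng-Prusoff using Scatchard-derived KD.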

[2] = target: 5-hydroxytryptamine receptor 2A (Rattus norvegicus, UniProt P14842); experiment: Displacement of [3H]ketanserin from Sprague-Dawley rat brain cortex serotonin 5-HT2A receptor after 15 mins by liquid scintillation counting; details: for Ki: read-out: Ki
Sequence of 5-hydroxytryptamine receptor 2A (P14842 whole entry): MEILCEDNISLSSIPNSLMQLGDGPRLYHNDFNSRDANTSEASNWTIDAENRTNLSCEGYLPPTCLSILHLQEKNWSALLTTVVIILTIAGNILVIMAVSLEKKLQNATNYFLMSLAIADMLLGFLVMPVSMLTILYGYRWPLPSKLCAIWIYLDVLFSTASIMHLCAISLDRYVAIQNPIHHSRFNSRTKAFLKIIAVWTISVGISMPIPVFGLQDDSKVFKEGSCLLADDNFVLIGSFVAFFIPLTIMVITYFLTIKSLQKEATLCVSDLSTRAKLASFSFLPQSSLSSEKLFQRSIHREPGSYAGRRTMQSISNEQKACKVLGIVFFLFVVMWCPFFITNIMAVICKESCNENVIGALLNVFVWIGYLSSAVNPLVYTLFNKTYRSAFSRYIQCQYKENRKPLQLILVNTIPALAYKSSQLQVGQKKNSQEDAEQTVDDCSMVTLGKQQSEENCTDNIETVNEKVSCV
Summary of the method: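 Male Sprague-Dawley rat frontal cortex membranes in 50 mM Tris-HCl, 0.5 mM EDTA, 10 mM MgCl2 pH 7.4, with 0.1% ascorbate and pargyline. 0.4 nM [3H]ketanserin, 5 mg wet tissue, 15 min at 37 °C. Filtered on PEI-soaked glass fibre. Six compound concentrations in triplicate. IC50 converted to Ki by Cheng-Prusoff.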

[3] = target: T2, Adrenergic receptor alpha-1 (Rattus norvegicus, UniProt P15823+P23944+P43140); experiment: Displacement of [3H]prazosin from rat brain cortex adrenergic alpha1 receptor after 30 mins by liquid scintillation counting
T2 sequence (P15823 whole entry): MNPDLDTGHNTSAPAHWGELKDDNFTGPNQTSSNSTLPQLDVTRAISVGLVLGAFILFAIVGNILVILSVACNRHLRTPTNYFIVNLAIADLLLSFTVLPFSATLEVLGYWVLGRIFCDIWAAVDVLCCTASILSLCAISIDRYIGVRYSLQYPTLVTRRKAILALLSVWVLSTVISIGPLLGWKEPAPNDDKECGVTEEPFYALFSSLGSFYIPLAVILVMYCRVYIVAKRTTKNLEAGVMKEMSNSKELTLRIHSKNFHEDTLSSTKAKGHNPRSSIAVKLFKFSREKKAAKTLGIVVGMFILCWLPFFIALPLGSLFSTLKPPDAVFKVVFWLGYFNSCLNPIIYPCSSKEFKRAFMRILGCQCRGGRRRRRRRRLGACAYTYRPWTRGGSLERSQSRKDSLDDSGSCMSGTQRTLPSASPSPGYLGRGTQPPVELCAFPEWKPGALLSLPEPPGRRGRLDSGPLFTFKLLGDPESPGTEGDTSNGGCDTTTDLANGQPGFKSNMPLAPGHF
T2 sequence (P23944 whole entry): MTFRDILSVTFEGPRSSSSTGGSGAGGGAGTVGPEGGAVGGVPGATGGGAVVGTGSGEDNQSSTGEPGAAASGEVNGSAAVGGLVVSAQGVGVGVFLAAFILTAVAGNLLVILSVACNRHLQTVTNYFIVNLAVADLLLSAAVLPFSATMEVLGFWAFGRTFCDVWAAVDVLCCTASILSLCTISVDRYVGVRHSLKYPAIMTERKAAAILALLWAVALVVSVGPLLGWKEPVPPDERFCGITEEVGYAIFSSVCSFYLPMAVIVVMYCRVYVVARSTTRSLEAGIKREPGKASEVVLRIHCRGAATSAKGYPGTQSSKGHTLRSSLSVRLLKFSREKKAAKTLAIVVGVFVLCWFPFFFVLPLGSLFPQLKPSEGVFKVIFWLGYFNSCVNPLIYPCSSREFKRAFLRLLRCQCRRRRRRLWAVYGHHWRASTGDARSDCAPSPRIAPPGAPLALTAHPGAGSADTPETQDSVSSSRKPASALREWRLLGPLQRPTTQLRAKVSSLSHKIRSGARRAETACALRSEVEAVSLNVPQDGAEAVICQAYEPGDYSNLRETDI
T2 sequence (P43140 whole entry): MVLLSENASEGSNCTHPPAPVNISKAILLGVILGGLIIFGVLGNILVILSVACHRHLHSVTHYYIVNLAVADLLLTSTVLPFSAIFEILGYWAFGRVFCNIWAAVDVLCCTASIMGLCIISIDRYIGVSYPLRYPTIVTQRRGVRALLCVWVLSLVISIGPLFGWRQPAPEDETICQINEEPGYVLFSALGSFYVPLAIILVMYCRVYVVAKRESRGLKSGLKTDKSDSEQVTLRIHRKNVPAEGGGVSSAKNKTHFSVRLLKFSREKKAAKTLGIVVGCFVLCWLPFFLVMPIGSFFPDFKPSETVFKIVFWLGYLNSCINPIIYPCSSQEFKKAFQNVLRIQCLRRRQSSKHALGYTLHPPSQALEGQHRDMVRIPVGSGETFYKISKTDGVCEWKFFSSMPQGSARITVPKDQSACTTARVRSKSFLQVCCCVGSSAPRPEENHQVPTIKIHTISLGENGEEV
Summary of the method: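 Brain cortex homogenized in 50 mM Tris-HCl pH 7.2, spun twice at 50,000 g, resuspended in Tris-HCl pH 7.4. 0.4 nM [3H]prazosin final, 10 mg fresh tissue, 30 min at 25 °C. Nonspecific binding with phentolamine. GF/B filtration. Ki by Cheng-Prusoff from six-point triplicate curves.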

Sequence of D(2) dopamine receptor (P61169 whole entry): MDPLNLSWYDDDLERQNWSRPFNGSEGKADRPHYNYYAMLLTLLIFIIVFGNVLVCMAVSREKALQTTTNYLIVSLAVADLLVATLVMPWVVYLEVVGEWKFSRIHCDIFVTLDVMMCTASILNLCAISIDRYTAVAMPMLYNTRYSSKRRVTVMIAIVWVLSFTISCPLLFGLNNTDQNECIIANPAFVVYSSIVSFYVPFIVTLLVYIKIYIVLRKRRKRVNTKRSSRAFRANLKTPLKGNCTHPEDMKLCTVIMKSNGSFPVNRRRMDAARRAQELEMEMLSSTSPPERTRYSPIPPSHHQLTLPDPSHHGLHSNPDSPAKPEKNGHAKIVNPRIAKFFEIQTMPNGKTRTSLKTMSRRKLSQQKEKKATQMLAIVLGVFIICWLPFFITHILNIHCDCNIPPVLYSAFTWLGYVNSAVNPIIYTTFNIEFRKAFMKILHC

Ki (D(2) dopamine receptor) [nM] | Ki [1] [nM] | Ki [2] [nM] | Ki [3] [nM] | IC50 [2] [nM] | SMILES
> 10000 | 3080 | 0.0161 | > 10000 | 0.0217 | N#C/N=C(\NCCCN1CCN(c2ncccn2)CC1)c1ccccn1
> 10000 | 4.68 | 0.00157 | 105 | 0.00212 | COc1ccccc1N1CCN(CCCN/C(=N\C#N)c2ccccn2)CC1
83.7 | 1.31 | 0.000778 | 770 | 0.00105 | N#C/N=C(\NCCCN1CCN(c2cccc(C(F)(F)F)c2)CC1)c1ccccn1

Continued, compound first:

SMILES | Ki (D(2) dopamine receptor) [nM] | Ki [1] [nM] | Ki [2] [nM] | Ki [3] [nM] | IC50 [2] [nM]
Cc1cccc(N2CCN(CCCN/C(=N\C#N)c3ccccn3)CC2)c1C | > 10000 | 30 | 0.867 | 729 | –
N#C/N=C(\NCCCN1CCN(c2ccccn2)CC1)c1ccccn1 | > 10000 | 30.6 | 1.12 | 130 | –
CCOc1ccccc1N1CCN(CCCN/C(=N\C#N)c2ccccn2)CC1 | > 10000 | 17.2 | 2730 | 152 | –
